Screening data from PubChem.
m5-HT2A agonist: mouse HTR2A agonism via beta-arrestin recruitment; CHO-K1 mHTR2A beta-arrestin complementation, luminescence; percent of 30 µM serotonin response; activation, % at 7.6 µM; hit rate 0.66% among 360,000;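 active means activation above a run cutoff, the mean activation of all tested compounds plus 3 SD, cut at about 14% in these data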;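 further: 0% = plate median of compound wells and 100% = 30 µM serotonin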
Target sequence (P35363 whole entry, looked up): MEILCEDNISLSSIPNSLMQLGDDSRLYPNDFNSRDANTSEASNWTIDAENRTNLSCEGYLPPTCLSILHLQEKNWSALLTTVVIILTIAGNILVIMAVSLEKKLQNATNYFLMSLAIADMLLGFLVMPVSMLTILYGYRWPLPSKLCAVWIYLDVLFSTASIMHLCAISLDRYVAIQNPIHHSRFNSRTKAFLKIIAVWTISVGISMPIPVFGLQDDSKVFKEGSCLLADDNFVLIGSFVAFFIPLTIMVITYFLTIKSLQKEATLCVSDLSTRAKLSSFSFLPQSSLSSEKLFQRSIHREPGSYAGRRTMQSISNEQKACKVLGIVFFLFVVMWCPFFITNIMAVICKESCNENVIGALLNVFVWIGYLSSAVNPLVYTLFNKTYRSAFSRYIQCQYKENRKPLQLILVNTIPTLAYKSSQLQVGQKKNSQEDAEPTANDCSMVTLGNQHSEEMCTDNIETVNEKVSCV
MsrA inhibitor: inhibitors of bovine MsrA | purified bovine MsrA, absorbance read-out | inhibition, % at 15.5 µM | hit rate 0.75% among 360,000 | AID 651718; in the data active means inhibition above about 4.5%;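 further: 0% = vehicle wells with enzyme and 100% = reference inhibitor wells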
TbMetRS inhib: blocks T. brucei methionyl-tRNA synthetase activity; hit rate 0.4% among 360,000; AID 624268; inhibition, % at 11.9 µM; purified T. brucei MetRS, ATP depletion, Kinase-Glo luminescence;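 active means inhibition above a per-plate cutoff of the control wells' mean inhibition plus 3 SD, cut at about 5.5% in these data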;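 further: 0% = DMSO wells median and 100% = median of wells with control inhibitor compound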
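Test system: purified T. brucei MetRS enzyme. Also added: ATP, methionine and E. coli bulk tRNA substrates. Compound: 11.9 µM single point. Schedule: 15 min enzyme-compound preincubation, 2 h reaction, 10 min detection, 25 °C. Signal: luciferase luminescence of residual ATP, Kinase-Glo. Evaluation: percent inhibition versus plate control medians. Controls: DMSO wells, low control.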
AHR act: human AHR activation | P35869 | AHR-responsive luciferase reporter cells, luminescence | activation, % at 5 µM | hit rate 2.5% among 320,000 | AID 2796; in the data active means activation above about 47%;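 further: 0% = vehicle wells and 100% = reference agonist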
MsrA act: activators of bovine methionine sulfoxide reductase A | purified bovine MsrA, absorbance read-out | activation, % at 10.6 µM | hit rate 0.3% among 360,000; in the data active means activation above about 7.5%;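 further: 0% = vehicle and 100% = reference activator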
AI-2 QS modul: Vibrio harveyi AI-2 quorum sensing modulation; hit rate 0.4% among 300,000; activity change, % at 7.5 µM; Vibrio harveyi JMH597 AI-2 luminescence/OD600 ratio, 9 h; hits give low values; strain lacks LuxN and CqsS sensors; 0 = neutral-control median; AID 2094; in the data active means activity change below about -75%, passing the limit was not always enough;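 further: luminescence divided by OD600 gain over 9 h not by final OD600 alone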
An asterisk follows results filed as active; . = no result given. Most compounds without a hit are left out; they make up all but 4.4% or so of the library.

SMILES | m5-HT2A agonist | MsrA inhibitor | TbMetRS inhib | AHR act | MsrA act | AI-2 QS modul
COc1ccc(N(CC(=O)N/N=C/c2cccs2)S(=O)(=O)c2ccccc2)cc1 | 0 | 2 | 0 | 64* | -2 | 8
Nn1c(SCC(=O)Nc2ccccc2Oc2ccccc2)nnc1C1CC1 | -1 | 1 | 0 | . | 0 | .
O=C(NCCCN1CCOCC1)/C(=C/c1cccs1)NC(=O)c1ccccc1 | -8 | 2 | 0 | 0 | -2 | 2
Cc1nc(NCCc2cnc[nH]2)c2oc3ccccc3c2n1 | -2 | -1 | 0 | 53* | -2 | 4
O=C(Nc1nnc(-c2ccco2)o1)c1cccc(Cl)c1 | 3 | 1 | 0 | 2 | 0 | -134*
COc1ccc(Cl)cc1/C=C/c1ccc2cccc(O)c2n1 | -3 | 1 | -1 | 66* | -1 | -1
O=C(Nc1nc2ccccc2s1)c1ccccc1 | 2 | 0 | 1 | 27 | -5 | 5
O=C1C(c2c(O)[nH]c3ccccc23)=Nc2ccccc21 | -2 | 1 | 0 | 60* | -2 | 19
C=CCNC(=S)NC(=O)c1csc([N+](=O)[O-])c1 | 14 | 2 | 0 | 1 | -5 | -104*
CC(C)[C@@H](C)/C=C/[C@@H](C)[C@H]1CC[C@@H]2[C@]1(C)CCC1[C@]23C=C[C@]2(C[C@@H](O)CC[C@]12C)N(c1ccc(Br)cn1)O3 (some centres undefined) | . | 1 | . | . | . | .
COc1ccc(C(=O)NCCc2nnc3ccc(SCC(=O)NCCc4ccc(OC)c(OC)c4)nn23)cc1 | 4 | 0 | 0 | -2 | -9 | 8
CC(C)NC(=O)c1cc2c(-c3ccc(Cl)cc3)nn(C)c2s1 | 2 | -2 | 0 | 59* | 0 | 20
COc1cc(OC)c(OC)cc1/C=N/NC(=O)c1ccc2nc[nH]c2c1 | 1 | 2 | 0 | 0 | -3 | 23
Cc1noc(C)c1CSCC(=O)Nc1cc(S(=O)(=O)N2CCOCC2)ccc1OC(C)C | -13 | 3 | -1 | 2 | -2 | -1
O=C(NC(=S)Nc1ccccc1N1CCCC1)c1ccccc1[N+](=O)[O-] | 3 | 0 | -1 | 6 | -3 | 25
CC(=O)Nc1cccc(/C(C)=N/N2C(C)CCCC2C)c1 (centres undefined) | 1 | 0 | -2 | 1 | -7 | 20
COc1ccc(S(=O)(=O)NC(C)C(=O)NCc2ccccn2)cc1OC (centres undefined) | 3 | 1 | 0 | -2 | -4 | 17
Cc1cccc(N/C=C/C(=O)c2cccs2)c1C | -4 | 2 | -1 | 59* | 1 | 0
COc1ccc(-c2csc(CCn3nc(C)cc3C)n2)cc1 | 4 | 2 | 0 | -9 | -4 | 16
Cc1cccc(C)c1NC(=O)CN(C)C(=O)CC1Sc2ccccc2NC1=O (centres undefined) | -2 | 0 | 0 | 11 | -3 | 10
Nc1ccc2c(c1)Nc1ccccc1CC2 | 6 | 1 | -1 | 50* | 0 | 13
Cc1ccc(C(=O)NC(=S)Nc2ccccc2C(F)(F)F)cc1 | -3 | 1 | 0 | -3 | -2 | -87*
CCCOc1ccc(-c2nc(OC)c3ccccc3n2)cc1 | -1 | 0 | -1 | 77* | -5 | 9
O=C(NCc1ccccc1)N1CCN(c2ccc(Cl)c(Cl)c2)CC1 | 18* | 0 | -1 | -1 | -8 | 35
S=C(Nc1ccc(N2CCOCC2)cc1)Nc1ccc2snnc2c1 | -4 | 2 | 0 | 55* | -5 | 23
SMILES | m5-HT2A agonist | MsrA inhibitor | TbMetRS inhib | AHR act | MsrA act | AI-2 QS modul
O=C(Nc1ccn(Cc2ccc(Cl)cc2)n1)c1ccccc1 | -1 | 0 | -1 | 7 | -5 | -87*
C[C@@H]1CCCCO[C@H](CN(C)C(=O)Nc2ccccc2)[C@@H](C)CN([C@H](C)CO)C(=O)c2cc(NS(=O)(=O)c3cn(C)cn3)ccc2O1 | 3 | -1 | 0 | . | -5 | .
O=C(CCN1CCN(Cc2ccccc2)CC1)NNC(=O)c1ccc(Cl)c(Cl)c1 | -12 | 0 | 0 | . | -2 | .
Cc1ccc2cccc(NC(=S)NC(=O)c3ccnn3C)c2n1 | -3 | 0 | 0 | 55* | -1 | -1
O=C(c1ccccc1)C1CCN(C(=O)C2CCC(=O)N(Cc3ccccc3F)C2)CC1 (centres undefined) | -1 | -1 | 0 | -2 | -3 | 11
O=S1(=O)N=C(Nc2nc3c(s2)CCCC3)c2ccccc21 | -1 | 3 | -3 | 57* | -15 | .
